# Results reported in PMC10210236 (ACS Omega, 2023).
# “Also recorded” adds a separate entry of the source.
# Legend:
# [1] = system: C13* cells; assay: Flow cytometric analysis of cell cycle; type: cell-based, human; settings: 48 h, concentration approx. IC50
# [2] = system: 2008, C13*, and Sk-Mel28 cell lines; assay: Flow cytometric analysis of cell cycle, statement for all three lines; type: cell-based, human; settings: 48 h, versus untreated
# [3] = system: Sk-Mel28 cells; assay: Flow cytometric analysis of cell cycle; type: cell-based, human; settings: 48 h, concentration approx. IC50
# [4] = Dissolution / intrinsic dissolution rate of pellets in pH 1.2; type: physicochemical; settings: neat drug; for pure drug dissolution value: gastric pH 1.2 (0.1 N HCl)
# How it was run: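 Run in 0.1 N HCl, pH 1.2, simulating gastric conditions, in a 500 mL medium over 3 h with sampling from 15 to 180 min. Read-outs were cumulative amount dissolved and intrinsic dissolution rate, quantified separately for each drug component from the salt. Salt batch was scaled up by ethanol drop grinding, with phase purity checked by PXRD profile fitting. Leftover solids were characterized afterwards.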
# [5] = system: 2008 cells; assay: Flow cytometric analysis of cell cycle; type: cell-based, human; settings: 48 h, concentration approx. IC50
# [6] = Equilibrium solubility / slurry experiment at pH 1.2, phase of residue; type: physicochemical; settings: pH 1.2 (0.1 N HCl)
# How it was run: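 Equilibrium slurry of salt or free base in 0.1 N HCl, pH 1.2. Undissolved residue was characterized by DSC, TGA, PXRD profile fitting against the single-crystal structure, FESEM morphology, and FESEM-EDX chloride content to detect phase conversion, such as hydrochloride formation.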
# [7] = cited from earlier work
# [8] = system: ovarian cancer cell lines (A2780, 2008, A2780/CP, C13*); assay: Cytotoxicity screening, ovarian lines taken together; type: cell-based; settings: Homo sapiens, read-out: IC50 range in ovarian cancer cell lines
# [9] = system: BRAF^V600E melanoma cells Sk-Mel28; assay: Cytotoxicity screening; type: cell-based; settings: Homo sapiens, SK-MEL-28
# How it was run: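 Sk-Mel28 (human BRAF V600E melanoma) cells treated with test compound across a dose–response range. Survival percentage relative to control was read, and IC50 was taken from the curve. Two separate experiments were each run in duplicate, reported as mean ± SEM.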
Structure (SMILES),cells in G0G1 phase [1],cells in G2/M phase [1],cells in S phase [1],hypodiploid cells (sub-G1) [1],cells in G0G1 phase [3],cells in G2/M phase [3],cells in S phase [3],hypodiploid cells (sub-G1) [3],pure drug dissolution value [4],cells in G0G1 phase [5],cells in G2/M phase [5],cells in S phase [5],hypodiploid cells [5],solubility of the phase formed at pH 1.2 (in words) [6],further results
"CC(C)(C)c1nc(-c2cccc(NS(=O)(=O)c3c(F)cccc3F)c2F)c(-c2ccnc(N)n2)s1 [DBF, dabrafenib]",68.48%,5.28%,4.60%,19.32%,65.11%,4.53%,3.95%,23.46%,80 mg cm^–2 min^–1,63.91%,10.76%,3.53%,19.32%,–,"fold increase of hypodiploid cells [2]: ~4 fold; cumulative drug dissolved, saturation value ([4]; pH 1.2, 500 mL): 12.18 mg/L"
CC(C)(C)c1nc(-c2cccc(NS(=O)(=O)c3c(F)cccc3F)c2F)c(-c2ccnc(N)n2)s1.O [DBF·MH],–,–,–,–,–,–,–,–,–,–,–,–,–,comparatively less soluble; also recorded: very poor,–
"Cc1[nH]c2ccccc2c1CCNCc1ccc(/C=C/C(=O)NO)cc1 [PAN, panobinostat]",47.46%,10.27%,6.85%,30.15%,42.53%,18.73%,5.17%,30.07%,10 mg cm^–2 min^–1,37.98%,9.99%,6.78%,42.32%,–,"pKa (indole NH) [7]: 8.4; IC50 [8]: 4 to 9 nM; IC50 [9]: 45.3 ± 12 nM; cumulative drug dissolved at 15 min ([4]; pH 1.2, 500 mL, 15 min): 4.60 mg/L; cumulative drug dissolved at 180 min ([4]; pH 1.2, 500 mL, 180 min): 20.81 mg/L"
Cc1[nH]c2ccccc2c1CCNCc1ccc(/C=C/C(=O)NO)cc1.Cl [PAN·HCl],–,–,–,–,–,–,–,–,–,–,–,–,–,high solubility,–
